We go through three molecules from article PMC11383987 (bioRxiv, 2024).

Substitutions are numbered along the chain they refer to. “And” between values parts separate entries of the source, which are not always exact repeats. Equal entries are not always repeated.

In one test the target is T1, PIN8 Y150A (Arabidopsis thaliana, UniProt Q9LFP6, Y150A).
T1 sequence (Q9LFP6 1-367 Y150A): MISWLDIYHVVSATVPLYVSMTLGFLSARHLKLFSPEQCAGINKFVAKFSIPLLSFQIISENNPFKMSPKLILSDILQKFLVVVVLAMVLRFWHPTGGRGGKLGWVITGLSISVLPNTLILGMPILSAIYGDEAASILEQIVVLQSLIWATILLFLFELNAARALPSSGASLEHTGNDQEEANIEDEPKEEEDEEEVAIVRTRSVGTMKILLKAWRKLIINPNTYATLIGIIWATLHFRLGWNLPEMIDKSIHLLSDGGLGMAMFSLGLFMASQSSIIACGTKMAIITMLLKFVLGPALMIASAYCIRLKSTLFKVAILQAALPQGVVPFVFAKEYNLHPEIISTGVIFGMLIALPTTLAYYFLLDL
Put plainly: SSM electrophysiology peak current response, PIN8 Y150A proteoliposomes. It counts as biochemical. The following applies: for Imax: PIN8 Y150A.

The target of test [1] is T2, PIN8 (Arabidopsis thaliana, UniProt Q9LFP6).
T2 sequence (Q9LFP6 1-367): T1 sequence (Q9LFP6 1-367 Y150A) with A150Y
The following applies: read-out: KD of IAA binding by PIN8, previously described; cited from earlier work.

Test [2] concerns the target T3, Arabidopsis thaliana PIN8 (Arabidopsis thaliana, UniProt Q9LFP6).
T3 sequence (Q9LFP6 1-367): T1 sequence (Q9LFP6 1-367 Y150A) with A150Y
Description: SSM electrophysiology peak current response, wild-type PIN8 proteoliposomes. The note with it: for EC50: EC50 of peak current response; for EC50 / Imax: WT PIN8, Michaelis-Menten fit; for peak width of SSM current response at various lipid-to-protein ratios (LPR): LPR10 vs LPR50, variation is consistent with transport. It counts as biochemical.

Another test deals with T4, PIN8 N117A (Arabidopsis thaliana, UniProt Q9LFP6, N117A).
T4 sequence (Q9LFP6 1-367 N117A): T1 sequence (Q9LFP6 1-367 Y150A) with N117A, A150Y
Description: SSM electrophysiology peak current response, PIN8 N117A proteoliposomes. It counts as biochemical. The following applies: 100 μM or 2 mM substrate, relative to WT. The method in brief:
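The N117A point mutant of PIN8 was made by site-directed mutagenesis. It was reconstituted in proteoliposomes in Ca2+-free Ringer pH 7.4 and immobilised on SSM sensors. Peak currents were recorded after a single solution exchange to 100 μM or 2 mM substrate and expressed relative to wild type. Mean ± s.e.m., n = 3 sensors; one-way ANOVA.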

Test [3] has as its target T2, PIN8. Description: KD of substrate binding by competition with NPA binding current. The note with it: KD relative to IAA. The method in brief: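 Purified PIN8 (LMNG) was reconstituted at LPR 10 into soy polar lipid/POPC liposomes in Ca2+-free Ringer pH 7.4 and adsorbed on SSM sensors. Current from 100 µM NPA was recorded with test compound at 0–1000 µM in both activating and non-activating solutions (3 s single exchange). KD was taken as the half-maximal point of a one-site fit of peak current inhibition. n = 3 sensors, 3 technical replicates each.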

A further test concerns A. thaliana PIN3. Description: Xenopus oocyte efflux assay, PIN3 with PID kinase. The following applies: PIN3 with PID kinase in oocytes, NPA-sensitive, internal concentration 1 µM. The test is classed as cell-based, Arabidopsis thaliana. The procedure, abridged: (§1)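 Xenopus oocytes received 150 ng PIN8 or PIN3 cRNA; PIN3 was given with or without 75 ng PID kinase cRNA. [3H]-IAA or [3H]-2,4-D was injected to an internal 1 µM, ± 10 μM NPA internally. Residual radioactivity per oocyte was counted by scintillation over a time course (10 oocytes per point) and set against the initial 100%. %/min rates came from linear regression; each replicate used a different female.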

Test [4] relates to A. thaliana stem segments (wild type and pin1 mutants). Put plainly: Arabidopsis stem segment transport assay. Also on record: species or system Arabidopsis thaliana. The procedure, abridged: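 Stem sections (2 cm) were cut above the rosette of 5-week-old Col-0 or pin1 plants. They were inverted into buffer (500 pM IAA, 1% sucrose, 5 mM MES pH 5.5) ± 100 μM NPA for 2 h. They were then moved to buffer with 417 nM [3H]-IAA or [3H]-2,4-D ± NPA for 2 h. Three 5 mm segments were dissected and counted by liquid scintillation.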

For test [5], the target named is T2, PIN8. Description: Xenopus oocyte efflux assay, PIN8. The following applies: PIN8 in oocytes, NPA-sensitive, internal concentration 1 µM. The test is classed as cell-based. The procedure, abridged: as §1

On to `O=C(O)Cc1c[nH]c2ccccc12` [IAA, indole-3-acetic acid], for which, on PIN8 Y150A, the 50% effective concentration (EC50) is 1210 ± 298 µM and the Imax is reported as 4 ± 0.3 nA. Further, the Kd at PIN8 [1] was 40 ± 15 µM. For the same molecule, in test [2], the EC50 is 250 µM and 254 µM; the “peak width of SSM current response at various lipid-to-protein ratios (LPR)” value is on record as “vary with LPR”; the Imax is 18 ± 3 nA.
On PIN8 Y150A, `O=C(O)COc1ccc(Cl)cc1` [4-CPA, 4-chlorophenoxyacetic acid] returned an EC50 of 2620 ± 263 µM and an Imax of 5 ± 0.4 nA. For the same molecule, at PIN8 N117A, the “current response with N117A mutation” value was “abolishes the current response”. At PIN8 [3], the “affinity lower compared to IAA” value was ~ 8 fold. In addition, in test [2], the EC50 turned out to be 800 ± 200 µM, the “peak width of SSM current response at various lipid-to-protein ratios (LPR)” value is recorded as “vary with LPR” and the Imax is 12 ± 2 nA.
Regarding `O=C(O)COc1ccc(Cl)cc1Cl` [2,4-D, 2,4-dichlorophenoxyacetic acid], the “2,4-D export rate relative to the IAA transport rate” value in the test on A. thaliana PIN3 is “about half”. For the same molecule, the “transport in pin1 mutants” value in test [4] (pin1 mutant stem segments) is reported as “completely abolished”. Moreover, in test [4] (wildtype plants, stem segments), the “transport lower than IAA transport” value is “about 20 fold”. Also, on PIN8 Y150A, the EC50 stood at 684 ± 256 µM and the Imax worked out at 5 ± 1 nA. Besides, the “current response with N117A mutation” value on PIN8 N117A is on record as “abolishes the current response”. In test [2], the concentration giving a half-maximal response (EC50) worked out at 179 ± 10 µM, the “peak width of SSM current response at various lipid-to-protein ratios (LPR)” value was “vary with LPR” and the Imax is reported as 17 ± 2 nA. At PIN8 [5], the “2,4-D export transport rate relative to that determined for IAA” value is “about half”.

The term EC50 denotes the concentration giving half of the maximal effect. Low readings indicate higher potency in that assay, high ones lower potency in that assay. A word on the Kd: it is the constant that tells how readily two partners part at equilibrium.
